Measured values taken from ChEMBL document CHEMBL1152495, “Synthesis and antimicrobial studies of novel methylene bridged benzisoxazolyl imidazo[2,1-b][1,3,4]thiadiazole derivatives” (2009).
Values after ≈ are worked out from the molar mass of the structure shown.

Experiments:
Type in all cases: functional
[1] = tested on: Pseudomonas aeruginosa; experiment: Antibacterial activity against Pseudomonas aeruginosa ATCC 10145 after 24 hrs by agar well diffusion method; conditions: ATCC 10145, 24 h
Summary of the method: (§1)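 Agar well diffusion on Mueller Hinton agar (20 mL per dish), seeded homogeneously with liquid bacterial culture by spread plating. Samples loaded directly into wells, dimethylformamide as solvent control, ampicillin as reference drug. Plates incubated at 37 °C for 24 h. All determinations done in triplicate.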

[2] = tested on: Aspergillus fumigatus; experiment: Antifungal activity against Aspergillus fumigatus after 72 hrs by agar well diffusion method
Summary of the method: (§2)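 Fungi grown on Potato Dextrose Agar (20 mL per dish), seeded homogeneously with liquid culture by spread plating. Samples loaded directly into agar wells, with dimethylformamide as solvent control and clotrimazole as reference drug. Plates incubated at 25 °C for 72 h, triplicate determinations.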

[3] = tested on: Bacillus subtilis; experiment: Antibacterial activity against Bacillus subtilis ATCC 6633 at 100 ug/ml after 24 hrs by agar well diffusion method; conditions: ATCC 6633, 24 h, read-out: IZ; summary of the method: as §1
[4] = tested on: Bacillus subtilis; experiment: Antibacterial activity against Bacillus subtilis ATCC 6633 after 24 hrs by agar well diffusion method; conditions: ATCC 6633, 24 h; summary of the method: as §1
[5] = tested on: Candida albicans; experiment: Antifungal activity against Candida albicans after 72 hrs by agar well diffusion method; summary of the method: as §2
[6] = tested on: Staphylococcus aureus; experiment: Antibacterial activity against Staphylococcus aureus ATCC 25923 at 100 ug/ml after 24 hrs by agar well diffusion method; conditions: ATCC 25923, 24 h, read-out: IZ; summary of the method: as §1
[7] = tested on: Escherichia coli; experiment: Antibacterial activity against Escherichia coli ATCC 35218 at 100 ug/ml after 24 hrs by agar well diffusion method; conditions: ATCC 35218, 24 h, read-out: IZ; summary of the method: as §1
[8] = tested on: Escherichia coli; experiment: Antibacterial activity against Escherichia coli ATCC 35218 after 24 hrs by agar well diffusion method; conditions: ATCC 35218, 24 h; summary of the method: as §1
[9] = tested on: Candida albicans; experiment: Antifungal activity against Candida albicans at 100 ug/ml after 72 hrs by agar well diffusion method; conditions: read-out: IZ; summary of the method: as §2
[10] = tested on: Staphylococcus aureus; experiment: Antibacterial activity against Staphylococcus aureus ATCC 25923 after 24 hrs by agar well diffusion method; conditions: ATCC 25923, 24 h; summary of the method: as §1
[11] = tested on: Pseudomonas aeruginosa; experiment: Antibacterial activity against Pseudomonas aeruginosa ATCC 10145 at 100 ug/ml after 24 hrs by agar well diffusion method; conditions: ATCC 10145, 24 h, read-out: IZ; summary of the method: as §1
[12] = tested on: Aspergillus fumigatus; experiment: Antifungal activity against Aspergillus fumigatus at 100 ug/ml after 72 hrs by agar well diffusion method; conditions: read-out: IZ; summary of the method: as §2

Compound | MIC [1] | MIC [2] | zone of inhibition at 100 µg/mL [3] | MIC [4] | MIC [5] | zone of inhibition at 100 µg/mL [6] | zone of inhibition at 100 µg/mL [7] | MIC [8] | zone of inhibition at 100 µg/mL [9] | MIC [10] | zone of inhibition at 100 µg/mL [11] | zone of inhibition at 100 µg/mL [12]
O=Nc1c(-c2ccccc2)nc2sc(Cc3noc4ccccc34)nn12 | 3 µg/mL (≈ 8.3 µM) | 2.5 µg/mL (≈ 6.92 µM) | 13 mm | 2 µg/mL (≈ 5.53 µM) | 3.5 µg/mL (≈ 9.68 µM) | 18 mm | 11 mm | 3 µg/mL (≈ 8.3 µM) | 13 mm | 1 µg/mL (≈ 2.77 µM) | 10 mm | 16 mm
COc1ccc(-c2nc3sc(Cc4noc5ccccc45)nn3c2N=O)cc1 | 3.5 µg/mL (≈ 8.94 µM) | 4 µg/mL (≈ 10.2 µM) | 11 mm | 3 µg/mL (≈ 7.66 µM) | 3 µg/mL (≈ 7.66 µM) | 13 mm | 16 mm | 2 µg/mL (≈ 5.11 µM) | 14 mm | 1.5 µg/mL (≈ 3.83 µM) | 8 mm | 10 mm
c1ccc(-c2cn3nc(Cc4noc5ccccc45)sc3n2)cc1 | 3.5 µg/mL (≈ 10.5 µM) | 2 µg/mL (≈ 6.02 µM) | 11 mm | 2 µg/mL (≈ 6.02 µM) | 3.5 µg/mL (≈ 10.5 µM) | 16 mm | 9 mm | 3.5 µg/mL (≈ 10.5 µM) | 12 mm | 1 µg/mL (≈ 3.01 µM) | 9 mm | 19 mm
COc1ccc(-c2nc3sc(Cc4noc5ccccc45)nn3c2Br)cc1 | 2 µg/mL (≈ 4.53 µM) | 2.5 µg/mL (≈ 5.66 µM) | 18 mm | 0.5 µg/mL (≈ 1.13 µM) | 4 µg/mL (≈ 9.06 µM) | 11 mm | 16 mm | 2 µg/mL (≈ 4.53 µM) | 10 mm | 1.5 µg/mL (≈ 3.4 µM) | 17 mm | 15 mm
Nc1nnc(Cc2noc3ccccc23)s1 | 2.5 µg/mL (≈ 10.8 µM) | 3.5 µg/mL (≈ 15.1 µM) | 15 mm | 1 µg/mL (≈ 4.31 µM) | 3 µg/mL (≈ 12.9 µM) | 15 mm | 10 mm | 3.5 µg/mL (≈ 15.1 µM) | 14 mm | 1.5 µg/mL (≈ 6.46 µM) | 14 mm | 11 mm
O=Nc1c(-c2ccc(Br)cc2)nc2sc(Cc3noc4ccccc34)nn12 | 3 µg/mL (≈ 6.81 µM) | 2.5 µg/mL (≈ 5.68 µM) | 12 mm | 2.5 µg/mL (≈ 5.68 µM) | 2.5 µg/mL (≈ 5.68 µM) | 16 mm | 14 mm | 2 µg/mL (≈ 4.54 µM) | 17 mm | 1 µg/mL (≈ 2.27 µM) | 12 mm | 15 mm
Brc1c(-c2ccccc2)nc2sc(Cc3noc4ccccc34)nn12 | 2 µg/mL (≈ 4.86 µM) | 3.5 µg/mL (≈ 8.51 µM) | 12 mm | 2.5 µg/mL (≈ 6.08 µM) | 3 µg/mL (≈ 7.29 µM) | 18 mm | 11 mm | 3 µg/mL (≈ 7.29 µM) | 14 mm | 1 µg/mL (≈ 2.43 µM) | 16 mm | 12 mm
Brc1ccc(-c2cn3nc(Cc4noc5ccccc45)sc3n2)cc1 | 2.5 µg/mL (≈ 6.08 µM) | 3.5 µg/mL (≈ 8.51 µM) | 18 mm | 0.5 µg/mL (≈ 1.22 µM) | 2 µg/mL (≈ 4.86 µM) | 15 mm | 20 mm | 1 µg/mL (≈ 2.43 µM) | 22 mm | 2.5 µg/mL (≈ 6.08 µM) | 14 mm | 13 mm
O=c1oc2ccccc2cc1-c1cn2nc(Cc3noc4ccccc34)sc2n1 | 3 µg/mL (≈ 7.49 µM) | 3.5 µg/mL (≈ 8.74 µM) | 15 mm | 1 µg/mL (≈ 2.5 µM) | 2.5 µg/mL (≈ 6.24 µM) | 13 mm | 10 mm | 3.5 µg/mL (≈ 8.74 µM) | 20 mm | 3 µg/mL (≈ 7.49 µM) | 10 mm | 13 mm
CC1(C)S[C@@H]2[C@H](NC(=O)[C@H](N)c3ccccc3)C(=O)N2[C@H]1C(=O)O [AMPICILLIN] | 2 µg/mL (≈ 5.72 µM) |  | 18 mm | 0.5 µg/mL (≈ 1.43 µM) |  | 19 mm | 16 mm |  |  | 1 µg/mL (≈ 2.86 µM) | 17 mm | 
Clc1ccccc1C(c1ccccc1)(c1ccccc1)n1ccnc1 [CLOTRIMAZOLE] |  | 2 µg/mL (≈ 5.8 µM) |  |  | 2 µg/mL (≈ 5.8 µM) |  |  |  | 22 mm |  |  | 20 mm
